# Where two headings read alike, the source gives them in different places. Marks after values point to notes of the source that are not given here.
# Key:
# [1] = Single-dose pharmacokinetics of pantoprazole delayed-release tablet, study 2; type: in vivo, human; conditions: for AUC / CL/F / Cmax / Tmax / Vd/F / half-life: human, plasma, po; for tlag: study 2, 12-16 y, median (range)
# [2] = Safety and tolerability, on-treatment adverse events, study 1; type: in vivo, human; conditions: for Abdominal pain / Accidental injury / Fever / Headache / Otitis media / Upper respiratory infection: on-treatment AE; for Abdominal pain / Accidental injury / Fever / Headache / Otitis media / Upper respiratory infection / Any AE: patients (percent); for Any AE: on-treatment
# In short: (§1)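 Patients randomized 1:1 to 20 or 40 mg delayed-release tablet once daily: about 28 days in study 1, at least 5 consecutive doses in study 2. On-treatment AEs were those occurring during dosing or within 48 h of the last dose. Vital signs were taken 2 h predose and 2, 8 and 12 h postdose on day 1. Physical exam and labs were done on the multiple-dose PK day. Telephone AE follow-up came 14 days after completion.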
# [3] = Single-dose pharmacokinetics of pantoprazole delayed-release tablet, study 1; type: in vivo, human; conditions: for AUC / CL/F / Cmax / Tmax / Vd/F / half-life: human, plasma, po; for tlag: study 1, 6-11 y, median (range)
# [4] = adults; cited from earlier work
# [5] = Safety and tolerability, on-treatment adverse events, study 2; type: in vivo, human; conditions: for Abdominal pain / Accidental injury / Fever / Headache / Otitis media: on-treatment AE; for Abdominal pain / Accidental injury / Fever / Headache / Otitis media / Any AE: patients (percent); for Any AE: on-treatment
# In short: as §1
# [6] = neonates; cited from earlier work
# [7] = study 1, 20 mg once daily (n = 11)
# [8] = study 1, 40 mg once daily (n = 13)
# [9] = study 1, 20 or 40 mg once daily
# [10] = study 1, total of both doses (n = 24)
# [11] = study 2, 20 mg once daily (n = 11)
# [12] = study 2, 40 mg once daily (n = 11)
# [13] = study 2, 20 or 40 mg once daily
# [14] = study 2, total of both doses (n = 22)
smiles,measurement,setting,value
COc1ccnc(C[S+]([O-])c2nc3ccc(OC(F)F)cc3[nH]2)c1OC (centres unmarked) [pantoprazole],AUC,[1]; 20 mg,1300 ± 600 ng·h/mL
same,CL/F,[1]; 20 mg,4.67 mL/min/kg
same,Cmax,[1]; 20 mg,900 ± 500 ng/mL
same,Tmax,[1]; 20 mg,1.5 h
same,Vd/F,[1]; 20 mg,0.32 ± 0.22 L/kg
same,half-life,[1]; 20 mg,0.8 ± 0.3 h
same,AUC,[1]; 40 mg,4300 ± 3100 ng·h/mL
same,CL/F,[1]; 40 mg,3 mL/min/kg
same,Cmax,[1]; 40 mg,2200 ± 1400 ng/mL
same,Tmax,[1]; 40 mg,2 h
same,Vd/F,[1]; 40 mg,0.21 ± 0.06 L/kg
same,half-life,[1]; 40 mg,0.9 ± 0.3 h
same,tlag,"[1]; single oral 20 mg tablet, n = 9","1.0 (0, 2.5) ^c h"
same,tlag,"[1]; single oral 40 mg tablet, n = 11","1.0 (0, 8) h"
same,Abdominal pain,[2]; [7],3 (27.3)
same,Accidental injury,[2]; [7],1 (9.1)
same,Fever,[2]; [7],1 (9.1)
same,Headache,[2]; [7],1 (9.1)
same,Otitis media,[2]; [7],2 (18.2)
same,Upper respiratory infection,[2]; [7],2 (18.2)
same,Any AE,[2]; [7],9 (81.8)
same,Abdominal pain,[2]; [8],1 (7.7)
same,Accidental injury,[2]; [8],1 (7.7)
same,Fever,[2]; [8],1 (7.7)
same,Headache,[2]; [8],2 (15.4)
same,Otitis media,[2]; [8],0
same,Upper respiratory infection,[2]; [8],0
same,Any AE,[2]; [8],7 (53.8)
same,"ECG, QTc changes",[2]; [9],no abnormal QTc changes
same,serious AEs,[2]; [9],no serious AEs
same,severity of all AEs,[2]; [9],mild or moderate
same,Abdominal pain,[2]; [10],4 (16.7)
same,Accidental injury,[2]; [10],2 (8.3)
same,Fever,[2]; [10],2 (8.3)
same,Headache,[2]; [10],3 (12.5)
same,Otitis media,[2]; [10],2 (8.3)
same,Upper respiratory infection,[2]; [10],2 (8.3)
same,Any AE,[2]; [10],16 (66.7)
same,AUC,[3]; 20 mg,2500 ± 2100 ng·h/mL
same,CL/F,[3]; 20 mg,6.83 mL/min/kg
same,Cmax,[3]; 20 mg,1600 ± 1200 ng/mL
same,Tmax,[3]; 20 mg,2 h
same,Vd/F,[3]; 20 mg,0.43 ± 0.3 L/kg
same,half-life,[3]; 20 mg,0.8 ± 0.2 h
same,AUC,[3]; 40 mg,3800 ± 1800 ng·h/mL
same,CL/F,[3]; 40 mg,6.67 mL/min/kg
same,Cmax,[3]; 40 mg,2100 ± 1300 ng/mL
same,Tmax,[3]; 40 mg,2 h
same,Vd/F,[3]; 40 mg,0.4 ± 0.27 L/kg
same,half-life,[3]; 40 mg,0.7 ± 0.2 h
same,tlag,"[3]; single oral 20 mg tablet, n = 10","1.0 (0.5, 2.0) h"
same,tlag,"[3]; single oral 40 mg tablet, n = 12","0.8 (0, 1.0) ^b h"
same,concentration of pantoprazole at 12 hours after the first dose,"[3]; study 1, all patients, 20 or 40 mg, lower limit of quantitation 10 ng/mL",below the lower limit of quantitation
same,accumulation on repeated once-daily dosing,[4],does not result in accumulation
same,half-life,[4],approximately 1 hour
same,Abdominal pain,[5]; [11],0
same,Accidental injury,[5]; [11],0
same,Fever,[5]; [11],0
same,Headache,[5]; [11],0
same,Otitis media,[5]; [11],0
same,Any AE,[5]; [11],2 (18.2)
same,Abdominal pain,[5]; [12],2 (18.2)
same,Accidental injury,[5]; [12],0
same,Fever,[5]; [12],1 (9.1)
same,Headache,[5]; [12],1 (9.1)
same,Otitis media,[5]; [12],0
same,Any AE,[5]; [12],4 (36.4)
same,"ECG, QTc changes",[5]; [13],no abnormal QTc changes
same,serious AEs,[5]; [13],no serious AEs
same,severity of all AEs,[5]; [13],mild or moderate
same,Abdominal pain,[5]; [14],2 (9.1)
same,Accidental injury,[5]; [14],0
same,Fever,[5]; [14],1 (4.5)
same,Headache,[5]; [14],1 (4.5)
same,Otitis media,[5]; [14],0
same,Any AE,[5]; [14],6 (27.3)
same,mean CL/F,[6],3.67 mL/min/kg
